Experiments:
[1] = system: 59-nt TAR RNA / TAR DNA hairpins; assay: Gel-shift TAR RNA/DNA annealing assay; format: biochemical, HIV-1; settings: for kobs: average of three trials ± SD, SD; for Fold decrease of kobs relative to WT NC: normalized for protein concentration
[2] = system: 5′-FAM-DNA20 (20-mer single-stranded DNA); assay: Fluorescence anisotropy; format: binding
Procedure, shortened: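 Binding was measured by fluorescence anisotropy. CCHC-containing constructs were reconstituted with 3 equiv zinc unless noted. Kd was fitted with a quadratic binding equation corrected for the bound/free intensity ratio.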

[3] = system: 59-nt TAR RNA and TAR DNA; assay: Sedimentation assay of nucleic acid aggregation; format: biochemical, HIV-1; settings: 0.2 mM MgCl2
Procedure, shortened: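 Refolded 32P-TAR RNA (15 nM) and TAR DNA (45 nM) were incubated with varying protein in 20 mM HEPES pH 7.5 and 20 mM NaCl (final MgCl2 0.2 mM) for 30 min at 37 °C. Fragments were run at 10–50 μM, with or without zinc. Samples were centrifuged at 10000 rpm for 10 min, and supernatant radioactivity was counted by scintillation.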

[4] = 0.88 μM peptide, 45 nM TAR DNA, 2 mM MgCl2
[5] = 4 μM protein, 90 nM TAR DNA and 2 mM MgCl2

## NC(1-14): HIV-1 NC fragment, residues 1-14, basic N-terminal domain
[1]; 20 μM peptide, 15 nM TAR RNA, 45 nM TAR DNA, 0.2 mM MgCl2, 37 °C, 30 min
  Final % Annealing: 3%
[1]; 50 μM peptide, 15 nM TAR RNA, 45 nM TAR DNA, 0.2 mM MgCl2, 37 °C, 30 min
  Final % Annealing: did not change appreciably
[2]; FA, no zinc acetate
  Binding to 5′-FAM-DNA20 (in words): no binding could be detected

## NC(1-35): HIV-1 NC fragment, residues 1-35, purchased from Genscript
[1]; 0.88 μM peptide, 45 nM TAR DNA, 0.2 mM MgCl2
  RNA annealed at 30 sec: ~ 75%
[1]; [4]
  Final % Annealing: 54%
  kobs: 0.17 ± 0.07 min⁻¹
[1]; 0.88 μM peptide, 2 mM MgCl2
  Fold decrease of kobs relative to WT NC: 1.3 fold
[3]
  Nucleic acid aggregation (in words): essentially complete aggregation
[2]; 5′-FAM-DNA20
  Fold higher affinity of zinc-bound form relative to zinc-less variant: 2- to 3 fold
[2]; 5′-FAM-DNA20, 50 mM NaCl
  Fold lower ss DNA binding affinity than WT NC: ≤ 2 fold
[2]; read-out: Apparent binding dissociation constant Kd to 5′-FAM-DNA20, FA, 20 nM DNA, 20 mM HEPES pH 7.5, 50 mM NaCl, 5 mM β-mercaptoethanol, 10 μM TCEP, 1 μM zinc acetate, 30 min, 25 °C, average of three trials ± SD, SD
  Kd: 0.086 ± 0.019 µM

## WT (zinc-less): full-length HIV-1 NC not reconstituted with zinc
[1]; [5]
  Final % Annealing: 22%
  kobs: 0.07 ± 0.02 min⁻¹
  Fold decrease of kobs relative to WT NC: 2 fold
